{
  "source": "ChEMBL document CHEMBL4622869",
  "about": "“Discovery and structure-activity relationships study of positive allosteric modulators of the M3 muscarinic acetylcholine receptor” (Bioorg Med Chem, 2020)",
  "type_in_all_cases": "functional, cell-based",
  "details_in_all_cases": "CHO-K1",
  "key": {"[1]": {"target": "T1, Muscarinic acetylcholine receptor M1 (Homo sapiens) (UniProt P11229)", "T1 sequence (whole entry)": "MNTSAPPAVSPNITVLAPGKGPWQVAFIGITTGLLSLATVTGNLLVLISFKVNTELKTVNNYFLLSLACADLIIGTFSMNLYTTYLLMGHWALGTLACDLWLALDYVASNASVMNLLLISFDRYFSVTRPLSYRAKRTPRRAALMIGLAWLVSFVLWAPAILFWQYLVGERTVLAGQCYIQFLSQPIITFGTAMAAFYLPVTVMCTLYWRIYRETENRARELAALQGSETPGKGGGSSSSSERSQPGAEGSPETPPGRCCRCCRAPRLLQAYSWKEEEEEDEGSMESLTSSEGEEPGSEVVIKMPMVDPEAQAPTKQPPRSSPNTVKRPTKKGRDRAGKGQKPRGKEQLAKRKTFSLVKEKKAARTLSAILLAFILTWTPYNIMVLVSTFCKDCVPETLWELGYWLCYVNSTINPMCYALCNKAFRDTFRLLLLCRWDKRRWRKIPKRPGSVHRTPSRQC", "test": "(§1) Positive allosteric modulation of recombinant human muscarinic acetylcholine receptor M1 expressed in CHOK1 cells assessed as increase in carbachol-induced intracellular calcium flux at 10 uM preincubated for 5 mins followed by carbachol addition by Fluo4-AM dye based FLIPR assay relative to carbachol", "in_short": "(§2)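 CHO-K1 cells stably expressing human or rat M1–M5; M2 and M4 lines also co-express human Gα16. Cells loaded with 3.1 μM Fluo-4 AM in HBSS/20 mM HEPES pH 7.5/BSA/2.5 mM probenecid for ~2 h at room temperature. Test substance at 10 μM final, then carbachol (0.0024 nM–100 μM) ~5 min later; Ca2+ read by FLIPR Tetra. Fold shift = carbachol EC50 without / with test substance, from logistic fits.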"}, "[2]": {"target": "T2, Muscarinic acetylcholine receptor M2 (Homo sapiens) (UniProt P08172)", "T2 sequence (whole entry)": "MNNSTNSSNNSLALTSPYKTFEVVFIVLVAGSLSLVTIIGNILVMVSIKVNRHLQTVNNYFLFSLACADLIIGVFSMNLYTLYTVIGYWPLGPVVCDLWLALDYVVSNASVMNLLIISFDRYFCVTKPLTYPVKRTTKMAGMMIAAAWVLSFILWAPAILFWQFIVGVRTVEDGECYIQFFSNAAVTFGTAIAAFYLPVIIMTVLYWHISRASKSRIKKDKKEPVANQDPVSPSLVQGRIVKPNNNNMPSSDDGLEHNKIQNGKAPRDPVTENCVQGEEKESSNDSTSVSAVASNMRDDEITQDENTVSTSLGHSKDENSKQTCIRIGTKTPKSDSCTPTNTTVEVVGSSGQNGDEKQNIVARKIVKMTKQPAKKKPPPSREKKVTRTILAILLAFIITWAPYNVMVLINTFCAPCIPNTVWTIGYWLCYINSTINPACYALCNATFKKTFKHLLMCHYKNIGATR", "test": "as §1, with “M2” for “M1”, “cells coexpressing G-alpha16” for “cells”, “Fluo4-AM” for “Fluo4-AM dye”", "in_short": "as §2"}, "[3]": {"target": "T3, Muscarinic acetylcholine receptor M2 (Rattus norvegicus) (UniProt P10980)", "T3 sequence (whole entry)": "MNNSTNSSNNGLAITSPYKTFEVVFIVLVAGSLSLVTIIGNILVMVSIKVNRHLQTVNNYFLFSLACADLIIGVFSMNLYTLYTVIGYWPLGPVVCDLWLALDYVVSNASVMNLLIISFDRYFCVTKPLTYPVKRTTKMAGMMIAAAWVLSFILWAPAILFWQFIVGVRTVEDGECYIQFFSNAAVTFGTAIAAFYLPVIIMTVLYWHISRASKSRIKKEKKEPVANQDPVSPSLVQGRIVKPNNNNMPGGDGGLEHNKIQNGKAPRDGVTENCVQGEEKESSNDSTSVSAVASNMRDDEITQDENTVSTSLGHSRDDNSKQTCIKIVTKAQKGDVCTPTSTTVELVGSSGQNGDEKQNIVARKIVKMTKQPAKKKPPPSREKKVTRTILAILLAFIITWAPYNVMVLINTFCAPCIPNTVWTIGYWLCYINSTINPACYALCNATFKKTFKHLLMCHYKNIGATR", "test": "as §1, with “rat” for “human”, “M2” for “M1”, “cells coexpressing G-alpha16” for “cells”", "in_short": "as §2"}, "[4]": {"target": "T4, Muscarinic acetylcholine receptor M4 (Rattus norvegicus) (UniProt P08485)", "T4 sequence (whole entry)": "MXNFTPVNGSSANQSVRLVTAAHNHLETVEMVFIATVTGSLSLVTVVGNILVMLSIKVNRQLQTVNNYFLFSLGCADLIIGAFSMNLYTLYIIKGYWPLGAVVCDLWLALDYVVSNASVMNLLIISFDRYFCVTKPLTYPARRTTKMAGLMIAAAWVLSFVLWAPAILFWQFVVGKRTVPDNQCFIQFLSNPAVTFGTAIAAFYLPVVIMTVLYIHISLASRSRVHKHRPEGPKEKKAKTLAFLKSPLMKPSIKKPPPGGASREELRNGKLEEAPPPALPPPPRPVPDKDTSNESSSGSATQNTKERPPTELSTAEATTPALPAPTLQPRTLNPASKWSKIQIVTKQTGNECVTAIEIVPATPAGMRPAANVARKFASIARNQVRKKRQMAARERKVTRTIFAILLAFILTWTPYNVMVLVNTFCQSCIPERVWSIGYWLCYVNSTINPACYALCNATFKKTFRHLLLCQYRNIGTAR", "test": "as §1, with “rat” for “human”, “M4” for “M1”, “cells coexpressing G-alpha16” for “cells”", "in_short": "as §2"}},
  "data": [
    {"smiles": "CC[C@@H]1CCCN1Cc1sc(NC(=O)c2cnc(N3CCC(C(=O)O)CC3)cn2)nc1-c1ccc(OC)c(C(F)(F)F)c1.Cl.Cl", "values": [
      {"measurement": "fold change (FC)", "setting": "[1]", "result": 2.3},
      {"measurement": "fold change (FC)", "setting": "[2]", "result": 1.3},
      {"measurement": "fold change (FC)", "setting": "[3]", "result": 1.6},
      {"measurement": "fold change (FC)", "setting": "[4]", "result": 0.7}
    ]}
  ]
}
